Laboratory results as given in ChEMBL document CHEMBL1773057, “Design, synthesis and in vitro antimicrobial evaluation of novel Imidazo[1,2-a]pyridine and imidazo[2,1-b][1,3]benzothiazole motifs” (2011).
≈ marks a conversion by molar mass, not a printed value.

Key:
Type in all cases: functional
[1] = tested on: Enterococcus faecalis; experiment: Antimicrobial activity against Enterococcus faecalis after 24 hrs by broth microdilution method
Procedure, shortened: (§1)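 Broth microdilution. Bacteria were grown on Mueller-Hinton agar and diluted in Mueller-Hinton broth. Compounds were made as 1000 µg/mL stocks in 50% DMSO/H₂O and added to wells as two-fold dilutions starting at 500 µg/mL, then inoculated. Sealed plates were incubated at 37 °C for 24 h in a humid chamber. MIC was the lowest concentration with no visible turbidity.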

[2] = tested on: Staphylococcus aureus; experiment: Antimicrobial activity against Staphylococcus aureus after 24 hrs by broth microdilution method; procedure, shortened: as §1
[3] = tested on: Pseudomonas aeruginosa; experiment: Antimicrobial activity against Pseudomonas aeruginosa after 24 hrs by broth microdilution method; procedure, shortened: as §1
[4] = tested on: Escherichia coli; experiment: Antimicrobial activity against Escherichia coli after 24 hrs by broth microdilution method; procedure, shortened: as §1
[5] = tested on: Candida albicans; experiment: Antimicrobial activity against Candida albicans after 48 hrs by broth microdilution method
Procedure, shortened: (§2)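 Fungi were grown on Sabouraud dextrose agar. Inocula were prepared in Sabouraud liquid medium at 37 °C for 12 h, then diluted in RPMI-1640 with L-glutamine, MOPS-buffered at pH 7. Compounds were made as 1000 µg/mL stocks in 50% DMSO/H₂O and tested as two-fold dilutions from 500 µg/mL. Sealed plates were incubated at 37 °C for 48 h in a humid chamber. MIC was the lowest concentration without visible turbidity.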

[6] = tested on: Priestia megaterium; experiment: Antimicrobial activity against Bacillus megaterium after 24 hrs by broth microdilution method; procedure, shortened: as §1
[7] = tested on: Candida parapsilosis; experiment: Antimicrobial activity against Candida parapsilosis after 48 hrs by broth microdilution method; details: Lodderomyces parapsilosis; procedure, shortened: as §2
[8] = tested on: Klebsiella aerogenes; experiment: Antimicrobial activity against Enterobacter aerogenes after 24 hrs by broth microdilution method; procedure, shortened: as §1
[9] = tested on: Nannizzia gypsea; experiment: Antimicrobial activity against Microsporum gypseum after 48 hrs by broth microdilution method; procedure, shortened: as §2
[10] = tested on: Aspergillus flavus; experiment: Antimicrobial activity against Aspergillus flavus after 48 hrs by broth microdilution method; procedure, shortened: as §2

Row | Compound | MIC [1] [mg/L] | MIC [2] [mg/L] | MIC [3] [mg/L] | MIC [4] [mg/L] | MIC [5] [mg/L] | MIC [6] [mg/L] | MIC [7] [mg/L] | MIC [8] [mg/L] | MIC [9] [mg/L] | MIC [10] [mg/L]
1 | Fc1ccc(Nc2c(-c3c[nH]c4ccc(Br)cc34)nc3ccc(-c4nc5ccc(F)cc5[nH]4)cn23)cc1 | 1.36 (≈ 2.45 µM) | 1.12 (≈ 2.02 µM) | 1.51 (≈ 2.72 µM) | 1.12 (≈ 2.02 µM) | 11.3 (≈ 20.4 µM) | 1.43 (≈ 2.57 µM) | 10.4 (≈ 18.7 µM) | 1.15 (≈ 2.07 µM) | 9.14 (≈ 16.5 µM) | 12.2 (≈ 22 µM)
2 | O=[N+]([O-])c1ccc(-c2cnc(-c3ccc4nc(-c5c[nH]c6ccc(Br)cc56)c(Nc5ccc(F)cc5)n4c3)[nH]2)cc1 | 3.17 (≈ 5.21 µM) | 2.52 (≈ 4.14 µM) | 2.11 (≈ 3.47 µM) | 2.13 (≈ 3.5 µM) | 8.72 (≈ 14.3 µM) | 4.24 (≈ 6.97 µM) | 6.22 (≈ 10.2 µM) | 2.35 (≈ 3.86 µM) | 7.44 (≈ 12.2 µM) | 9.35 (≈ 15.4 µM)
3 | Cc1ccc(-c2cnc(-c3ccc4nc(-c5c[nH]c6ccc(Br)cc56)c(Nc5ccc(F)cc5)n4c3)[nH]2)cc1 | 7.32 (≈ 12.7 µM) | 5.13 (≈ 8.88 µM) | 8.28 (≈ 14.3 µM) | 6.11 (≈ 10.6 µM) | 19.5 (≈ 33.8 µM) | 1.25 (≈ 2.16 µM) | 18.4 (≈ 31.9 µM) | 6.22 (≈ 10.8 µM) | 15.6 (≈ 27 µM) | 16.5 (≈ 28.5 µM)
4 | Fc1ccc(Nc2c(-c3c[nH]c4ccc(Br)cc34)nc3ccc(-c4ncc(-c5ccc(F)cc5)[nH]4)cn23)cc1 | 1.96 (≈ 3.37 µM) | 0.23 (≈ 0.396 µM) | 0.52 (≈ 0.894 µM) | 0.42 (≈ 0.722 µM) | 3.21 (≈ 5.52 µM) | 1.13 (≈ 1.94 µM) | 4.61 (≈ 7.93 µM) | 0.17 (≈ 0.292 µM) | 8.12 (≈ 14 µM) | 3.25 (≈ 5.59 µM)
5 | Fc1ccc(Nc2c(-c3c[nH]c4ccc(Br)cc34)nc3ccc(-c4nnc(-c5ccc(F)cc5)o4)cn23)cc1 | 0.37 (≈ 0.634 µM) | 0.31 (≈ 0.531 µM) | 0.21 (≈ 0.36 µM) | 0.11 (≈ 0.189 µM) | 2.54 (≈ 4.35 µM) | 1.97 (≈ 3.38 µM) | 2.22 (≈ 3.81 µM) | 0.35 (≈ 0.6 µM) | 4.25 (≈ 7.28 µM) | 3.13 (≈ 5.37 µM)
6 | Cc1ccc(-c2nnc(-c3ccc4nc(-c5c[nH]c6ccc(Br)cc56)c(Nc5ccc(F)cc5)n4c3)o2)cc1 | 7.56 (≈ 13 µM) | 3.13 (≈ 5.4 µM) | 5.64 (≈ 9.73 µM) | 6.72 (≈ 11.6 µM) | 11.6 (≈ 20.1 µM) | 6.44 (≈ 11.1 µM) | 10.4 (≈ 18 µM) | 4.42 (≈ 7.63 µM) | 13.4 (≈ 23.1 µM) | 6.55 (≈ 11.3 µM)
7 | O=[N+]([O-])c1ccc(-c2nnc(-c3ccc4nc(-c5c[nH]c6ccc(Br)cc56)c(Nc5ccc(F)cc5)n4c3)o2)cc1 | 2.11 (≈ 3.46 µM) | 2.45 (≈ 4.01 µM) | 2.45 (≈ 4.01 µM) | 3.32 (≈ 5.44 µM) | 6.63 (≈ 10.9 µM) | 4.34 (≈ 7.11 µM) | 5.71 (≈ 9.35 µM) | 3.13 (≈ 5.13 µM) | 11.2 (≈ 18.4 µM) | 8.31 (≈ 13.6 µM)
8 | Cc1ccc2nc(-c3ccc4nc(-c5cnc6ccc(Br)cc6c5)c(Nc5ccc(F)cc5)n4c3)[nH]c2c1 | 7.34 (≈ 13 µM) | 7.43 (≈ 13.2 µM) | 5.45 (≈ 9.67 µM) | 6.21 (≈ 11 µM) | 16.4 (≈ 29 µM) | 7.54 (≈ 13.4 µM) | 15.5 (≈ 27.6 µM) | 5.35 (≈ 9.5 µM) | 17.5 (≈ 31.1 µM) | 15.4 (≈ 27.4 µM)
9 | Fc1ccc(Nc2c(-c3cnc4ccc(Br)cc4c3)nc3ccc(-c4nc5ccc(F)cc5[nH]4)cn23)cc1 | 1.47 (≈ 2.59 µM) | 1.46 (≈ 2.57 µM) | 1.35 (≈ 2.38 µM) | 1.34 (≈ 2.36 µM) | 1.11 (≈ 1.96 µM) | 2.53 (≈ 4.46 µM) | 1.22 (≈ 2.15 µM) | 1.55 (≈ 2.73 µM) | 1.21 (≈ 2.13 µM) | 1.36 (≈ 2.4 µM)
10 | O=[N+]([O-])c1ccc2nc(-c3ccc4nc(-c5cnc6ccc(Br)cc6c5)c(Nc5ccc(F)cc5)n4c3)[nH]c2c1 | 3.36 (≈ 5.65 µM) | 2.12 (≈ 3.57 µM) | 2.32 (≈ 3.9 µM) | 2.14 (≈ 3.6 µM) | 4.23 (≈ 7.12 µM) | 4.12 (≈ 6.93 µM) | 5.34 (≈ 8.98 µM) | 3.15 (≈ 5.3 µM) | 9.41 (≈ 15.8 µM) | 7.63 (≈ 12.8 µM)
11 | Fc1ccc(Nc2c(-c3cnc4ccc(Br)cc4c3)nc3ccc(-c4ncc(-c5ccc(F)cc5)[nH]4)cn23)cc1 | 1.21 (≈ 2.04 µM) | 0.63 (≈ 1.06 µM) | 1.34 (≈ 2.26 µM) | 1.15 (≈ 1.94 µM) | 1.05 (≈ 1.77 µM) | 4.07 (≈ 6.86 µM) | 1.15 (≈ 1.94 µM) | 0.81 (≈ 1.36 µM) | 0.84 (≈ 1.42 µM) | 0.72 (≈ 1.21 µM)
12 | Cc1ccc(-c2cnc(-c3ccc4nc(-c5cnc6ccc(Br)cc6c5)c(Nc5ccc(F)cc5)n4c3)[nH]2)cc1 | 2.26 (≈ 3.83 µM) | 1.95 (≈ 3.31 µM) | 2.89 (≈ 4.9 µM) | 3.42 (≈ 5.8 µM) | 13.1 (≈ 22.3 µM) | 5.14 (≈ 8.72 µM) | 12.6 (≈ 21.3 µM) | 2.78 (≈ 4.72 µM) | 11.5 (≈ 19.5 µM) | 12.6 (≈ 21.4 µM)
13 | Cc1ccc(-c2nnc(-c3ccc4nc(-c5cnc6ccc(Br)cc6c5)c(Nc5ccc(F)cc5)n4c3)o2)cc1 | 2.32 (≈ 3.92 µM) | 1.24 (≈ 2.1 µM) | 2.57 (≈ 4.35 µM) | 2.43 (≈ 4.11 µM) | 12.2 (≈ 20.7 µM) | 3.15 (≈ 5.33 µM) | 12.2 (≈ 20.7 µM) | 1.74 (≈ 2.94 µM) | 11.2 (≈ 18.9 µM) | 11.3 (≈ 19.1 µM)
